According to PMC3656968 (Journal of medicinal chemistry, 2013):
Where two headings read alike, the source gives them in different places. Marks after values point to notes of the source that are not given here.

Legend:
[1] = biological target: T1, human serum albumin (HSA) (Homo sapiens, UniProt P02768); assay: Ultrafiltration assay of binding to HSA; settings: for % bound to 4.5% HSA: 0.1 mM probe, 4.5% w/v HSA in 50 mM HEPES, ultrafiltration; for binding to HSA on average: average of the diastereoisomers Gd(6a) and Gd(6b), 0.1 mM, 4.5% w/v HSA
T1 sequence (P02768 25-609): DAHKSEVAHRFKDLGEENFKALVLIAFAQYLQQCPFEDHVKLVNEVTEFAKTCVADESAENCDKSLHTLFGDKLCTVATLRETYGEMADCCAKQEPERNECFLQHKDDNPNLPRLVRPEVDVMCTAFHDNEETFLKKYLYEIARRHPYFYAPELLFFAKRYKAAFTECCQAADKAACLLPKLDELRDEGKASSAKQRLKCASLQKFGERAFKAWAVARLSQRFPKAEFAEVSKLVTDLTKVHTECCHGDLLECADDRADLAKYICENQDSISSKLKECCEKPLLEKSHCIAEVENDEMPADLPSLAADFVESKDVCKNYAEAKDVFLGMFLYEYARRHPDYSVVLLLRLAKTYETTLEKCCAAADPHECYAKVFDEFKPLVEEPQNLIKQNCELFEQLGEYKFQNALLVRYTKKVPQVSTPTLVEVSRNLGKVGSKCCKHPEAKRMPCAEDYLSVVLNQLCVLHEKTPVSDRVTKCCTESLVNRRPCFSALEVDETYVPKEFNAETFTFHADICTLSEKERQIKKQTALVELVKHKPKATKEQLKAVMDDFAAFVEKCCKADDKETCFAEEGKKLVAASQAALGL
In short: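 Complex at a constant 0.1 mM (50 mM HEPES, concentration by ICP-MS) with 4.5% w/v HSA, ultrafiltered through a 5000 MW cutoff membrane. Compared against the filtrate of an HSA-free solution. Unbound and total Gd measured directly by ICP-MS, and binding given as percent bound to HSA. Error estimated at ±10%.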

[2] = Relaxivity in HEPES buffer in the absence of HSA; type: physicochemical; settings: 50 mM HEPES buffer pH 7.4, 37 °C
In short: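 Complex solid redissolved in 50 mM HEPES and filtered, with Gd concentration set by ICP-MS. Longitudinal relaxation (1/T1) measured at 0.47 and 1.41 T without HSA at 0.05-0.4 mM complex, in 50 mM HEPES pH 7.4 at 37 °C. r1 taken as slope of 1/T1 versus Gd concentration (mM). Error estimated at ±10% of value.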

[3] = biological target: T1, human serum albumin (HSA); assay: Relaxivity in the presence of 4.5% w/v HSA; settings: 50 mM HEPES buffer pH 7.4, 37 °C
In short: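 Complex in 50 mM HEPES with 4.5% w/v HSA, pH 7.4, 37 °C, with Gd content quantified by ICP-MS. 1/T1 recorded at 0.47 and 1.41 T across several complex concentrations. Observed relaxivity is the slope of 1/T1 against Gd concentration (mM). Estimated error is ±10% of the measured value.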

[4] = biological target: T1, human serum albumin (HSA); assay: T1 weighted MR image of samples with or without HSA; settings: 0.1 mM compound, with or without 4.5 % w/v HSA
In short: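 Samples of 0.1 mM compound, with or without 4.5% w/v HSA, imaged side by side with a T1-weighted sequence (TR/TE/flip angle 25 ms/4.7 ms/70°). Signal intensity read for each sample.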

[5] = biological target: T1, human serum albumin (HSA); settings: 0.1 mM probe, 4.5% w/v HSA; cited from earlier work
[6] = absence of HSA, cited from earlier work
[7] = biological target: T1, human serum albumin (HSA); settings: cited from earlier work

Row | signal / contrast in T1 weighted image with versus without HSA [4] | SMILES | % bound to 4.5% HSA [1] | binding to HSA on average [1] | r1^free ([2]; 0.47T) | r1^free ([2]; 1.41T) | r1^obs 4.5% HSA ([3]; 0.47T) | r1^obs 4.5% HSA ([3]; 1.41T) | % bound to 4.5% HSA [5] | r1^free ([6]; 0.47T) | r1^free ([6]; 1.41T) | r1^obs 4.5% HSA ([7]; 0.47T) | r1^obs 4.5% HSA ([7]; 1.41T)
1 |  | C[C@H](NC(=O)C(CN1CCN(CC(=O)O)CCN(CC(=O)O)CCN(CC(=O)O)CC1)NC(=O)C(N)Cc1cc(I)c(O)c(I)c1)c1ccccc1 (single isomer, unassigned) [Gd(6a)] | 34% | 37% | 7.1 mM⁻¹ s⁻¹ | 6.6 mM⁻¹ s⁻¹ | 18.5 mM⁻¹ s⁻¹ | 10.9 mM⁻¹ s⁻¹ |  |  |  |  | 
2 |  | C[C@H](NC(=O)C(CN1CCN(CC(=O)O)CCN(CC(=O)O)CCN(CC(=O)O)CC1)NC(=O)C(N)Cc1cc(I)c(O)c(I)c1)c1ccccc1 (single isomer, unassigned) [Gd(6b)] | 39% | 37% | 6.8 mM⁻¹ s⁻¹ | 6.1 mM⁻¹ s⁻¹ | 18.4 mM⁻¹ s⁻¹ | 11.7 mM⁻¹ s⁻¹ |  |  |  |  | 
3 |  | C[C@H](NC(=O)C(N)CN1CCN(CC(=O)O)CCN(CC(=O)O)CCN(CC(=O)O)CC1)c1ccccc1 (stereo partly drawn) [Gd(2), 2,2′,2″-(10-(2-amino-3-oxo-3-(((S)-1-phenylethyl)amino)propyl)-1,4,7,10-tetraazacyclododecane-1,4,7-triyl)triacetic acid] | 7% |  | 4.8 mM⁻¹ s⁻¹ | 3.9 mM⁻¹ s⁻¹ | 7.1 mM⁻¹ s⁻¹ | 5.9 mM⁻¹ s⁻¹ |  |  |  |  | 
4 |  | NC(Cc1cc(I)c(O)c(I)c1)C(=O)NC(CN1CCN(CC(=O)O)CCN(CC(=O)O)CCN(CC(=O)O)CC1)C(=O)O (stereo not drawn) [Gd(4), 2,2′,2″-(10-(2-(2-amino-3-(4-hydroxy-3,5-diiodophenyl)propanamido)-2-carboxyethyl)-1,4,7,10-tetraazacyclododecane-1,4,7-triyl)triacetic acid] | 20% |  | 6.1 mM⁻¹ s⁻¹ | 5.8 mM⁻¹ s⁻¹ | 23.7 mM⁻¹ s⁻¹ | 17.4 mM⁻¹ s⁻¹ |  |  |  |  | 
5 |  | COC(=O)CNC(=O)C(CN1CCN(CC(=O)O)CCN(CC(=O)O)CCN(CC(=O)O)CC1)NC(=O)C(N)Cc1cc(I)c(O)c(I)c1 (stereo not drawn) [Gd(5), 2,2′,2″-(10-(2-(2-amino-3-(4-hydroxy-3,5-diiodophenyl)propanamido)-3-((2-methoxy-2-oxoethyl)amino)-3-oxopropyl)-1,4,7,10-tetraazacy-clododecane-1,4,7-triyl)triacetic acid] | 25% |  | 6.9 mM⁻¹ s⁻¹ | 6.3 mM⁻¹ s⁻¹ | 20.9 mM⁻¹ s⁻¹ | 16.7 mM⁻¹ s⁻¹ |  |  |  |  | 
6 | increased signal in presence of HSA | O=C([O-])CN(CCN(CC(=O)[O-])C[C@H](COP(=O)([O-])OC1CCC(c2ccccc2)(c2ccccc2)CC1)N(CC(=O)[O-])CC(=O)[O-])CC(=O)[O-].[Gd+3].[H+].[H+].[H+] [MS-325, gadofosveset] |  |  |  |  |  |  | 88% ^a | 6.6 ^a mM^−1s^−1 | 5.5 ^a mM^−1s^−1 | 42 ^a mM^−1s^−1 | 23.8 ^a mM^−1s^−1
